Assay results as given in ChEMBL document CHEMBL2311435, “Development of 18F-labeled picolinamide probes for PET imaging of malignant melanoma” (J Med Chem, 2013).

Tests used:
Intestine [1] = assay: Biodistribution in intestine of C57BL/6 mouse xenografted with mouse B16F10 cells at 3.7 MBq, iv after 1 hr by gamma-scintillation counting analysis; assay type: ADME, organism-based, B16-F10; details: in vivo
Method in brief: (§1)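 1.0 × 10^6 B16F10 cells in PBS injected subcutaneously into the right shoulder of C57BL/6 mice, grown to 0.5 cm (~10 day). Tail-vein injection of about 3.7 MBq (100 μCi) 18F probe in PBS (0.1 M, pH 7.4). Killed at 1.0 or 2.0 h p.i. (n = 4 per group). Tissues excised, weighed and gamma-counted; uptake expressed as %ID/g, mean ± SD.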

Brain [2] = assay: Biodistribution in brain of C57BL/6 mouse xenografted with mouse B16F10 cells at 3.7 MBq, iv after 1 hr by gamma-scintillation counting analysis; assay type: ADME, organism-based, B16-F10; details: in vivo; method in brief: as §1
Stomach [3] = assay: Biodistribution in stomach of C57BL/6 mouse xenografted with mouse B16F10 cells at 3.7 MBq, iv after 1 hr by gamma-scintillation counting analysis; assay type: ADME, organism-based, B16-F10; details: in vivo; method in brief: as §1
Spleen [4] = assay: Biodistribution in spleen of C57BL/6 mouse xenografted with mouse B16F10 cells at 3.7 MBq, iv after 1 hr by gamma-scintillation counting analysis; assay type: ADME, organism-based, B16-F10; details: in vivo; method in brief: as §1
Pancreas [5] = assay: Biodistribution in pancreas of C57BL/6 mouse xenografted with mouse B16F10 cells at 3.7 MBq, iv after 1 hr by gamma-scintillation counting analysis; assay type: ADME, organism-based, B16-F10; details: in vivo; method in brief: as §1
Liver [6] = assay: Biodistribution in liver of C57BL/6 mouse xenografted with mouse B16F10 cells at 3.7 MBq, iv after 1 hr by gamma-scintillation counting analysis; assay type: ADME, organism-based, B16-F10; details: in vivo; method in brief: as §1
Mus musculus [7] = assay: Biodistribution in lungs of C57BL/6 mouse xenografted with mouse B16F10 cells at 3.7 MBq, iv after 1 hr by gamma-scintillation counting analysis; assay type: ADME, organism-based, Lung, B16-F10; details: in vivo; method in brief: as §1
Heart [8] = assay: Biodistribution in heart of C57BL/6 mouse xenografted with mouse B16F10 cells at 3.7 MBq, iv after 1 hr by gamma-scintillation counting analysis; assay type: ADME, organism-based, B16-F10; details: in vivo; method in brief: as §1
Mus musculus [9] = assay: Biodistribution in tumor of C57BL/6 mouse xenografted with mouse B16F10 cells at 3.7 MBq, iv after 1 hr by gamma-scintillation counting analysis; assay type: ADME, organism-based, Neoplasm, B16-F10; details: in vivo; method in brief: as §1
Blood [10] = assay: Biodistribution in blood of C57BL/6 mouse xenografted with mouse B16F10 cells at 3.7 MBq, iv after 1 hr by gamma-scintillation counting analysis; assay type: ADME, organism-based, B16-F10; details: in vivo; method in brief: as §1
[11] = Drug uptake in tumor of C57BL/6 mouse xenografted with mouse B16F10 cells at 3.7 MBq, iv after 2 hrs by PET imaging analysis; assay type: ADME, organism-based, Neoplasm, B16-F10; details: in vivo
Method in brief: (§2)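 Static small-animal PET at 0.5, 1 and 2 h after tail-vein injection of ~3.7 MBq (100 μCi) into B16F10-bearing C57BL/6 mice (n = 4 per probe). Isoflurane anesthesia, 5% induction and 2% maintenance in O2. Decay-corrected images. ROI-derived %ID/g assumes 1 g/ml density, without attenuation correction. Mean ± SD.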

[12] = Drug uptake in tumor of C57BL/6 mouse xenografted with mouse B16F10 cells at 3.7 MBq, iv after 1 hr by PET imaging analysis; assay type: ADME, organism-based, Neoplasm, B16-F10; details: in vivo; method in brief: as §2
[13] = Drug uptake in tumor of C57BL/6 mouse xenografted with mouse B16F10 cells at 3.7 MBq, iv after 0.5 hrs by PET imaging analysis; assay type: ADME, organism-based, Neoplasm, B16-F10; details: in vivo; method in brief: as §2
Nucleic Acid [14] = assay: Ratio of drug uptake in tumor to muscle of C57BL/6 mouse xenografted with mouse B16F10 cells at 3.7 MBq, iv after 2 hrs by gamma-scintillation counting analysis; assay type: ADME, organism-based, B16-F10; details: in vivo
Method in brief: (§3)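 Same subcutaneous B16F10 model and tail-vein dose of about 3.7 MBq (100 μCi), n = 4 per group. Dissection at 1 or 2 h p.i. Gamma-counter %ID/g of tumor divided by that of blood, lung, liver or muscle, given as mean ± SD.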

Nucleic Acid [15] = assay: Ratio of drug uptake in tumor to liver of C57BL/6 mouse xenografted with mouse B16F10 cells at 3.7 MBq, iv after 2 hrs by gamma-scintillation counting analysis; assay type: ADME, organism-based, B16-F10; details: in vivo; method in brief: as §3
Nucleic Acid [16] = assay: Ratio of drug uptake in tumor to lungs of C57BL/6 mouse xenografted with mouse B16F10 cells at 3.7 MBq, iv after 2 hrs by gamma-scintillation counting analysis; assay type: ADME, organism-based, B16-F10; details: in vivo; method in brief: as §3
Nucleic Acid [17] = assay: Ratio of drug uptake in tumor to blood of C57BL/6 mouse xenografted with mouse B16F10 cells at 3.7 MBq, iv after 2 hrs by gamma-scintillation counting analysis; assay type: ADME, organism-based, B16-F10; details: tumour; method in brief: as §3
Nucleic Acid [18] = assay: Ratio of drug uptake in tumor to muscle of C57BL/6 mouse xenografted with mouse B16F10 cells at 3.7 MBq, iv after 1 hr by gamma-scintillation counting analysis; assay type: ADME, organism-based, B16-F10; details: in vivo; method in brief: as §3
Nucleic Acid [19] = assay: Ratio of drug uptake in tumor to liver of C57BL/6 mouse xenografted with mouse B16F10 cells at 3.7 MBq, iv after 1 hr by gamma-scintillation counting analysis; assay type: ADME, organism-based, B16-F10; details: in vivo; method in brief: as §3
Nucleic Acid [20] = assay: Ratio of drug uptake in tumor to lungs of C57BL/6 mouse xenografted with mouse B16F10 cells at 3.7 MBq, iv after 1 hr by gamma-scintillation counting analysis; assay type: ADME, organism-based, B16-F10; details: in vivo; method in brief: as §3
Nucleic Acid [21] = assay: Ratio of drug uptake in tumor to blood of C57BL/6 mouse xenografted with mouse B16F10 cells at 3.7 MBq, iv after 1 hr by gamma-scintillation counting analysis; assay type: ADME, organism-based, B16-F10; details: tumour; method in brief: as §3
Mus musculus [22] = assay: Biodistribution in eye of C57BL/6 mouse xenografted with mouse B16F10 cells at 3.7 MBq, iv after 2 hrs by gamma-scintillation counting analysis; assay type: ADME, organism-based, B16-F10; details: in vivo; method in brief: as §1
Bone [23] = assay: Biodistribution in bone of C57BL/6 mouse xenografted with mouse B16F10 cells at 3.7 MBq, iv after 2 hrs by gamma-scintillation counting analysis; assay type: ADME, organism-based, Bone element, B16-F10; details: in vivo; method in brief: as §1
Muscle tissue [24] = assay: Biodistribution in muscle of C57BL/6 mouse xenografted with mouse B16F10 cells at 3.7 MBq, iv after 2 hrs by gamma-scintillation counting analysis; assay type: ADME, organism-based, B16-F10; details: in vivo; method in brief: as §1
Zone of skin [25] = assay: Biodistribution in skin of C57BL/6 mouse xenografted with mouse B16F10 cells at 3.7 MBq, iv after 2 hrs by gamma-scintillation counting analysis; assay type: ADME, organism-based, B16-F10; details: in vivo; method in brief: as §1
Kidney [26] = assay: Biodistribution in kidney of C57BL/6 mouse xenografted with mouse B16F10 cells at 3.7 MBq, iv after 2 hrs by gamma-scintillation counting analysis; assay type: ADME, organism-based, B16-F10; details: in vivo; method in brief: as §1
Intestine [27] = assay: Biodistribution in intestine of C57BL/6 mouse xenografted with mouse B16F10 cells at 3.7 MBq, iv after 2 hrs by gamma-scintillation counting analysis; assay type: ADME, organism-based, B16-F10; details: in vivo; method in brief: as §1
Brain [28] = assay: Biodistribution in brain of C57BL/6 mouse xenografted with mouse B16F10 cells at 3.7 MBq, iv after 2 hrs by gamma-scintillation counting analysis; assay type: ADME, organism-based, B16-F10; details: in vivo; method in brief: as §1
Stomach [29] = assay: Biodistribution in stomach of C57BL/6 mouse xenografted with mouse B16F10 cells at 3.7 MBq, iv after 2 hrs by gamma-scintillation counting analysis; assay type: ADME, organism-based, B16-F10; details: in vivo; method in brief: as §1
Pancreas [30] = assay: Biodistribution in pancreas of C57BL/6 mouse xenografted with mouse B16F10 cells at 3.7 MBq, iv after 2 hrs by gamma-scintillation counting analysis; assay type: ADME, organism-based, B16-F10; details: in vivo; method in brief: as §1
Spleen [31] = assay: Biodistribution in spleen of C57BL/6 mouse xenografted with mouse B16F10 cells at 3.7 MBq, iv after 2 hrs by gamma-scintillation counting analysis; assay type: ADME, organism-based, B16-F10; details: in vivo; method in brief: as §1
Liver [32] = assay: Biodistribution in liver of C57BL/6 mouse xenografted with mouse B16F10 cells at 3.7 MBq, iv after 2 hrs by gamma-scintillation counting analysis; assay type: ADME, organism-based, B16-F10; details: in vivo; method in brief: as §1
Mus musculus [33] = assay: Biodistribution in lungs of C57BL/6 mouse xenografted with mouse B16F10 cells at 3.7 MBq, iv after 2 hrs by gamma-scintillation counting analysis; assay type: ADME, organism-based, Lung, B16-F10; details: in vivo; method in brief: as §1
Heart [34] = assay: Biodistribution in heart of C57BL/6 mouse xenografted with mouse B16F10 cells at 3.7 MBq, iv after 2 hrs by gamma-scintillation counting analysis; assay type: ADME, organism-based, B16-F10; details: in vivo; method in brief: as §1
Blood [35] = assay: Biodistribution in blood of C57BL/6 mouse xenografted with mouse B16F10 cells at 3.7 MBq, iv after 2 hrs by gamma-scintillation counting analysis; assay type: ADME, organism-based, B16-F10; details: in vivo; method in brief: as §1
Mus musculus [36] = assay: Biodistribution in tumor of C57BL/6 mouse xenografted with mouse B16F10 cells at 3.7 MBq, iv after 2 hrs by gamma-scintillation counting analysis; assay type: ADME, organism-based, Neoplasm, B16-F10; details: in vivo; method in brief: as §1
Bone [37] = assay: Biodistribution in bone of C57BL/6 mouse xenografted with mouse B16F10 cells at 3.7 MBq, iv after 1 hr by gamma-scintillation counting analysis; assay type: ADME, organism-based, Bone element, B16-F10; details: in vivo; method in brief: as §1
Mus musculus [38] = assay: Biodistribution in eye of C57BL/6 mouse xenografted with mouse B16F10 cells at 3.7 MBq, iv after 1 hr by gamma-scintillation counting analysis; assay type: ADME, organism-based, B16-F10; details: in vivo; method in brief: as §1
Muscle tissue [39] = assay: Biodistribution in muscle of C57BL/6 mouse xenografted with mouse B16F10 cells at 3.7 MBq, iv after 1 hr by gamma-scintillation counting analysis; assay type: ADME, organism-based, B16-F10; details: in vivo; method in brief: as §1
Zone of skin [40] = assay: Biodistribution in skin of C57BL/6 mouse xenografted with mouse B16F10 cells at 3.7 MBq, iv after 1 hr by gamma-scintillation counting analysis; assay type: ADME, organism-based, B16-F10; details: in vivo; method in brief: as §1
Kidney [41] = assay: Biodistribution in kidney of C57BL/6 mouse xenografted with mouse B16F10 cells at 3.7 MBq, iv after 1 hr by gamma-scintillation counting analysis; assay type: ADME, organism-based, B16-F10; details: in vivo; method in brief: as §1

CCN(CC)CCNC(=O)c1cc([18F])ccn1
Drug uptake (Intestine [1]): 2.28 % ID/g | Drug uptake (Brain [2]): 0.49 % ID/g | Drug uptake (Stomach [3]): 2.24 % ID/g | Drug uptake (Spleen [4]): 1.09 % ID/g | Drug uptake (Pancreas [5]): 1.06 % ID/g | Drug uptake (Liver [6]): 2.07 % ID/g | Drug uptake (Mus musculus [7]): 0.88 % ID/g | Drug uptake (Heart [8]): 0.6 % ID/g | Drug uptake (Mus musculus [9]): 7.54 % ID/g | Drug uptake (Blood [10]): 0.33 % ID/g | Drug uptake [11]: 9.73 % ID/g | Drug uptake [12]: 8.97 % ID/g | Drug uptake [13]: 9.52 % ID/g | Ratio (Nucleic Acid [14]): 27.75 | Ratio (Nucleic Acid [15]): 4.16 | Ratio (Nucleic Acid [16]): 9.46 | Ratio (Nucleic Acid [17]): 44.33 | Ratio (Nucleic Acid [18]): 13.12 | Ratio (Nucleic Acid [19]): 3.85 | Ratio (Nucleic Acid [20]): 8.81 | Ratio (Nucleic Acid [21]): 28.32 | Drug uptake (Mus musculus [22]): 32.45 % ID/g | Drug uptake (Bone [23]): 10.27 % ID/g | Drug uptake (Muscle tissue [24]): 0.2 % ID/g | Drug uptake (Zone of skin [25]): 0.63 % ID/g | Drug uptake (Kidney [26]): 0.69 % ID/g | Drug uptake (Intestine [27]): 0.98 % ID/g | Drug uptake (Brain [28]): 0.24 % ID/g | Drug uptake (Stomach [29]): 1.64 % ID/g | Drug uptake (Pancreas [30]): 0.44 % ID/g | Drug uptake (Spleen [31]): 0.31 % ID/g | Drug uptake (Liver [32]): 1.41 % ID/g | Drug uptake (Mus musculus [33]): 0.59 % ID/g | Drug uptake (Heart [34]): 0.37 % ID/g | Drug uptake (Blood [35]): 0.15 % ID/g | Drug uptake (Mus musculus [36]): 8.66 % ID/g | Drug uptake (Bone [37]): 11.29 % ID/g | Drug uptake (Mus musculus [38]): 35.96 % ID/g | Drug uptake (Muscle tissue [39]): 0.6 % ID/g | Drug uptake (Zone of skin [40]): 0.73 % ID/g | Drug uptake (Kidney [41]): 1.34 % ID/g

CCN(CC)CCNC(=O)c1ccc([18F])cc1
Drug uptake (Mus musculus [36]): 5.94 % ID/g
